A short description of data set [1]: Half life of thermal relaxation of the compound in D2O in dark at 10 mM by 1H NMR analysis. It is filed as physicochemical. The conditions noted are these: 10000 µM. Put shortly: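 Thermal relaxation of the photoisomer back to the (E)-form followed in the dark by 1H NMR in D2O, 10 mM, at 37 °C.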
Data set [2] addresses T1, Sodium- and chloride-dependent GABA transporter 1 (Mus musculus, UniProt P31648). In words: Inhibition of mouse GAT1 stably expressed in HEK293 assessed as inhibition of [3H]GABA uptake treated with compound irradiated at 350 nm for 30 mins measured after 25 mins by liquid scintillation counting. The format is cell-based.
Data set [3] has as its target T1, Sodium- and chloride-dependent GABA transporter 1. Kind of data set: Inhibition of mouse GAT1 stably expressed in HEK293 assessed as inhibition of [3H]GABA uptake after 25 mins by liquid scintillation counting. The format is cell-based. The essentials: (§1)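 HEK cells stably expressing the individual murine GABA transporter subtype; standardized [3H]GABA uptake assay adapted for photoswitchable ligands, run with the pure (E)-isomers; inhibition expressed as pIC50 ± SEM.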

The target is the same in data set [4]. Kind of data set: Inhibition of mouse GAT1 stably expressed in HEK293 assessed as inhibition of [3H]GABA uptake treated with compound irradiated at 375 nm for 30 mins measured after 25 mins by liquid scintillation counting. The format is cell-based.
The next data set addresses T2, GABA transporter 2 (Mus musculus, UniProt P31651).
T2 sequence (P31651 whole entry): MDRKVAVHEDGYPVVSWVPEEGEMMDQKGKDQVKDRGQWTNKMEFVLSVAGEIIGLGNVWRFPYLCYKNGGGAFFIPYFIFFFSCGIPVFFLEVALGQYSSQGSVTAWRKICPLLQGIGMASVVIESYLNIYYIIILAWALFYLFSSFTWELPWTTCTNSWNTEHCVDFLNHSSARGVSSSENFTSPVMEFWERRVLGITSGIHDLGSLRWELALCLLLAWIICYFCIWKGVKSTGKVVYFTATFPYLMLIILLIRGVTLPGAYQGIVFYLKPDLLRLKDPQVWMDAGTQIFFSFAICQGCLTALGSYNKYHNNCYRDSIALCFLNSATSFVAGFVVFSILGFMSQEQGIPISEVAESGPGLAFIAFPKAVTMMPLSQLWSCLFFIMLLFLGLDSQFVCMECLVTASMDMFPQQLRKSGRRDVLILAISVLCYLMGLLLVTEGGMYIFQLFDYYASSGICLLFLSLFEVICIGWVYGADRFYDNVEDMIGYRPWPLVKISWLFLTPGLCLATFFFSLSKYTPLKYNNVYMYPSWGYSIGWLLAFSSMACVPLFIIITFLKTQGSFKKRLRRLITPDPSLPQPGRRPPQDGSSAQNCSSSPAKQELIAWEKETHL
In words: Inhibition of mouse GAT2 stably expressed in HEK293 assessed as inhibition of [3H]GABA uptake after 25 mins by liquid scintillation counting. It is filed as cell-based. The essentials: as §1

A further data set has as its target T3, GABA transporter 3 (Mus musculus, UniProt P31649).
T3 sequence (P31649 whole entry): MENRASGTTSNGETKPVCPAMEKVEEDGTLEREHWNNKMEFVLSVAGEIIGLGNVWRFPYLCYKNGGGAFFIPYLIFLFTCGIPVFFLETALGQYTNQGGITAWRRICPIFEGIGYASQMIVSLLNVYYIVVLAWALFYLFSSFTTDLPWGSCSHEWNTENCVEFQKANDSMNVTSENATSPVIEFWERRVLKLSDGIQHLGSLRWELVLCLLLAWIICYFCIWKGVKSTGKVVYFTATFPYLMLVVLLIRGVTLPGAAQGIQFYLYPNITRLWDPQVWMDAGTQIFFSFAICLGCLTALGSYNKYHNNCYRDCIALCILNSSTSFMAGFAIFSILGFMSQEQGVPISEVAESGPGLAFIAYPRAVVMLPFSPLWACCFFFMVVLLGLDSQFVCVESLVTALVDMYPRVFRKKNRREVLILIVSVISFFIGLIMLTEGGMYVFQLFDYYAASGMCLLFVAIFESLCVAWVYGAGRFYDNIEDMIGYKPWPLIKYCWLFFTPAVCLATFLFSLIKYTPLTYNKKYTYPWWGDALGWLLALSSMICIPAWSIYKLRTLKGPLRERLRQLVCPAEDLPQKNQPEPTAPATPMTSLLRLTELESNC
Kind of data set: Inhibition of mouse GAT3 stably expressed in HEK293 assessed as inhibition of [3H]GABA uptake after 25 mins by liquid scintillation counting. It is filed as cell-based. Put shortly: as §1

The next data set deals with T4, GABA transporter 4 (Mus musculus, UniProt P31650).
T4 sequence (P31650 whole entry): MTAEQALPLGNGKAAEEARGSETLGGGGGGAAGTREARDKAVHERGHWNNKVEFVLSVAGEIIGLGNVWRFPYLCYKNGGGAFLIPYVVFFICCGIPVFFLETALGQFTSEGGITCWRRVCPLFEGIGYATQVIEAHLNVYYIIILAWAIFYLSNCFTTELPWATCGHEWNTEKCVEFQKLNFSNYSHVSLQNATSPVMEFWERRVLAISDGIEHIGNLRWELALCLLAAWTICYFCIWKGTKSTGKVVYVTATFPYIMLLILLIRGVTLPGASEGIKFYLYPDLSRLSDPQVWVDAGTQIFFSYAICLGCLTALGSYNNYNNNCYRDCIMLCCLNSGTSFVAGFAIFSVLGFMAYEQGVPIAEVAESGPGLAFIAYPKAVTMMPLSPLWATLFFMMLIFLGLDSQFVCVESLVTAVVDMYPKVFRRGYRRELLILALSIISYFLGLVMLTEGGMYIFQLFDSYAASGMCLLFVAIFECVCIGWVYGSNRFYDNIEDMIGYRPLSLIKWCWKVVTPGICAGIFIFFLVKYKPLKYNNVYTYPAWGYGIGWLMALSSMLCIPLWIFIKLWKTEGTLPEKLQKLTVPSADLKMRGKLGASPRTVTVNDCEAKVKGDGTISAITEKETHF
In words: Inhibition of mouse GAT4 stably expressed in HEK293 assessed as inhibition of [3H]GABA uptake after 25 mins by liquid scintillation counting. It is filed as cell-based. The essentials: as §1

Data set [5] addresses Sodium- and chloride-dependent GABA transporter 1 (Mus musculus) (UniProt P31648). Kind of data set: Selectivity ratio of IC50 for mouse GAT1 stably expressed in HEK293 assessed as inhibition of [3H]GABA uptake after 25 mins to IC50 for mouse GAT1 stably expressed in HEK293 assessed as inhibition of [3H]GABA uptake treated with compound irradiated at 375 nm for 30 mins measured after 25 mins.

A short description of data set [6]: Half life of thermal relaxation of the compound in DMSO-d6/phosphate-buffer at pH 7.4 in dark at 50 uM by UV/vis-spectroscopy. It is filed as physicochemical. The conditions noted are these: pH 7.4, 50 µM. Put shortly:
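Photoisomer relaxation to (E) monitored in the dark by UV/vis spectroscopy at 50 μM in DMSO-d6/phosphate buffer (pH 7.4) 1:200 (v/v), 25 °C; half-life derived from this thermal back-isomerization.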

For data set [7], the target named is Sodium- and chloride-dependent GABA transporter 1 (Mus musculus) (UniProt P31648). Kind of data set: Inhibition of GAT1 in C57BL/6N mouse dentate gyrus granule cells assessed as induction of tonic GABAA receptor-mediated current at -70 mV holding potential non-UV irradiated compound treated at 20 uM by patch-clamp analysis. For orientation: Patch clamp records ionic current or voltage across a cell membrane.

Data set [8] shares this target. Kind of data set: Inhibition of GAT1 in C57BL/6N mouse dentate gyrus granule cells assessed as induction of tonic GABAA receptor-mediated current at -70 mV holding potential UV irradiated compound treated at 20 uM by patch-clamp analysis.
Data set [9] shares this target. Kind of data set: Inhibition of GAT1 in C57BL/6N mouse dentate gyrus granule cells assessed as induction of tonic GABAA receptor-mediated current at -70 mV holding potential compound treated at 20 uM followed by neuronal tissue UV-irradiation by patch-clamp analysis.

Molecules are shown by their SMILES. The source made the active and inactive calls. No cut-off for these calls is given here.

As usually defined, the IC50 is the concentration that inhibits the measured activity by half. The molecule `O=C(O)C1CCCN(CCOCCc2cccc(/N=N\c3ccccc3)c2)C1` (stereo not given) displayed a t1/2 in [1] of 140 h. Also, the IC50 in data set [2] was 4.17 µM.
As for `O=C(O)[C@@H]1CCCN(CCOCCc2ccc(/N=N/c3cccc4ccccc34)cc2)C1`, the IC50 is 0.269 µM in data set [3]; 0.794 µM in data set [4]; 20.4 µM on GABA transporter 2; 19.5 µM at GABA transporter 3; 22.9 µM at GABA transporter 4. The Ratio IC50 in [5] amounted to 3.
The molecule `O=C(O)[C@@H]1CCCN(CCOCCc2ccc(/N=N\c3cccc4ccccc34)cc2)C1` registered a t1/2 in data set [6] of 13.6 h. The IC50 in data set [4] was 0.794 µM.
Consider `O=C(O)C1CCCN(CCOCCc2ccc(/N=N\c3ccccc3)cc2)C1` (stereo not given), for which the t1/2 in [1] is 57.6 h. Besides, the IC50 in data set [2] was 4.57 µM.
For `O=C(O)C1CCCN(CCOCCc2cccc(/N=N/c3ccccc3)c2)C1` (stereo not given), the concentration for half-maximal inhibition (IC50) in [3] was 3.16 µM; in data set [2], 4.17 µM; on GABA transporter 2 it was 339 µM; on GABA transporter 3, 148 µM; at GABA transporter 4, 209 µM.
For `O=C(O)C1CCCN(CCOCCc2ccccc2/N=N/c2ccccc2)C1` (stereo not given) the same measures were 10.7 µM, 5.5 µM, 234 µM, 145 µM and 562 µM.
As for `O=C(O)[C@@H]1CCCN(CCOCCc2cccc(/N=N/c3cccc4ccccc34)c2)C1`, the IC50 is 0.407 µM in [3]; 1.66 µM in data set [4]; 64.6 µM at GABA transporter 2; 25.1 µM on GABA transporter 3; 30.9 µM on GABA transporter 4. In addition, the Ratio IC50 in [5] was 4. Further, the inhibition result in [7] is “Active”. Besides, the inhibition result in data set [8] and in [9] was “inactive” each time.
Molecule `O=C(O)C1CCCN(CCOCCc2ccccc2/N=N\c2ccccc2)C1` (stereo not given) registered a t1/2 in [1] of 115 h. For the same molecule, in data set [2], the IC50 is 5.5 µM.
Turning to `O=C(O)C1CCCN(CCOCCc2ccc(/N=N/c3ccccc3)cc2)C1` (stereo not given), the 50% inhibitory concentration (IC50) in data set [3] is 1.91 µM; in [2] it was 4.57 µM; at GABA transporter 2, over 1000 µM; at GABA transporter 3, over 1000 µM; at GABA transporter 4, over 1000 µM.
Take `O=C(O)[C@@H]1CCCN(CCOCCc2cccc(/N=N\c3cccc4ccccc34)c2)C1`: the t1/2 in data set [6] worked out at 19.3 h. Also, the IC50 in data set [4] is 1.66 µM.
